Compound activity: PubChem, several laboratories
Most compounds without a hit are left out; they make up all but 2.9% or so of the library.
HSP90 refold inh = HSP90 inhibitors, primary screen, cell lysate, luminescence; Heat shock protein HSP 90 (rabbit reticulocyte lysate; luciferase refolding); Rabbit reticulocyte lysate, luciferase refolding luminescence, 3 h; inhibition, % at 5.6 µM; actives 0.91% (n = 290,000); AID 1789, 2009;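 active means inhibition above the screen-wide mean plus 3 SD, computed separately per campaign, cut at about 16% in these data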;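 further: inhibitors lower the luminescence because luciferase stays unfolded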
SENP1 inh = human SENP1 catalytic domain inhibitors, primary screen, biochemical, FRET, uHTS. Sentrin-specific protease 1 (Homo sapiens), Q9P0U3. recombinant SENP1 catalytic domain, CyPet-SUMO1-YPet FRET cleavage. inhibition, % at 10 µM. AID 624204, 2012. actives 0.21% (n = 360,000);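 active means inhibition at least 30% at 10 µM, raw YFP signal under a set limit, fluorescence ratio 0.5 to 1.5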
Target sequence (Q9P0U3 419-644 limits assumed): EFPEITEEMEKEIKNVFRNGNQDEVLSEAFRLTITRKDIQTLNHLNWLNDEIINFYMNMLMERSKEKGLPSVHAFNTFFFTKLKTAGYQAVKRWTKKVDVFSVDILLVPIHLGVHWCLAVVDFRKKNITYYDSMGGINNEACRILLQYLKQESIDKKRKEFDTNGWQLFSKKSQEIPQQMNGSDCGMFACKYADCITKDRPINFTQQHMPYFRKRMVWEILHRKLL
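Test system: human SENP1 catalytic domain; medium: Tris pH 8 buffer plus EDTA, NaCl, BME, BSA, NP40, catalase; incubation: 50 min reaction at room temperature; technique: FRET, CFP and YFP emission; controls: no-enzyme low control and enzyme-plus-DMSO high control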
SENP8 block-1 = SENP8 protease inhibitors, primary screen, biochemical, luminescence. inhibition, % at 10 µM. actives 1.2% (n = 330,000). purified SENP8, Z-RLRGG-aminoluciferin cleavage. AID 2540, 2010. Sentrin-specific protease 8 (Homo sapiens), Q96LD8; in the data active means inhibition above about 50%
SENP6 block = SENP6 protease inhibitors, primary screen, biochemical, luminescence, uHTS. AID 2599, 2010. Recombinant SENP6 catalytic domain, aminoluciferin luminescence. inhibition, % at 10 µM. Sentrin-specific protease 6 (Homo sapiens), Q9GZR1. actives 1.8% (n = 330,000);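 active means inhibition above about 50% at the single tested dose, limit read from the data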
SENP7 inh = SENP7 protease inhibitors, primary screen, biochemical, luminescence, uHTS. Sentrin-specific protease 7 (Homo sapiens), Q9BQF6. recombinant SENP7, Z-RLRGG-aminoluciferin luminescence, 40 min. inhibition, % at 5 µM. actives 1.5% (n = 330,000). AID 434973, 2010;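 active means inhibition above about 50% at the single test dose, limit read from the data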
Target sequence (Q9BQF6 706-1050 limits assumed): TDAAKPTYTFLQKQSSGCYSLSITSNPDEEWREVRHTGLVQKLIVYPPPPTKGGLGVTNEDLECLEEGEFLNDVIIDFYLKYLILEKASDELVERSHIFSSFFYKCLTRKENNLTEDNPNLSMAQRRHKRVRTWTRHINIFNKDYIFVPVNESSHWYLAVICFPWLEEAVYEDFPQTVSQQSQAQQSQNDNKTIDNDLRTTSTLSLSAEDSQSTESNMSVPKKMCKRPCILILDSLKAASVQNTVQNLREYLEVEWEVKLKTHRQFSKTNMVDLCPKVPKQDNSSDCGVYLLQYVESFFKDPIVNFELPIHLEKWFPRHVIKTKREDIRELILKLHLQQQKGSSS
SENP8 block-2 = human SENP8 protease inhibitors, primary screen, biochemical, fluorescence, Nedd8 protein substrate, uHTS; Sentrin-specific protease 8 (Homo sapiens), Q96LD8; recombinant SENP8; inhibition, % at 20 µM; actives 0.64% (n = 360,000); AID 602440, 2012; in the data active means inhibition mostly above about 40%, no sharp cut-off; inactive means mostly below about 27%
SENP8 conf = SENP8 protease inhibitors, retest, confirmation, biochemical, luminescence, single concentration; shares compounds with SENP7 inh; Recombinant SENP8, Z-RLRGG-aminoluciferin luminescence, 60 min; inhibition, % at 12.5 µM; actives 40% (n = 6,200); AID 488912, 2010;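 active means mean inhibition across replicates above about 50%, limit read from the data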
SENP6 conf = SENP6 protease inhibitors, confirmation, biochemical, luminescence, single concentration | AID 488915, 2010 | inhibition, % at 12.5 µM | shares compounds with SENP7 inh | actives 58% (n = 6,200) | recombinant SENP6, Z-RLRGG-aminoluciferin luminescence
SENP7 confirm = SENP7 protease inhibitors, retest, confirmation, biochemical, luminescence, single concentration. AID 488917, 2010. recombinant SENP7, Z-RLRGG-aminoluciferin luminescence, 40 min. shares compounds with SENP7 inh. inhibition, % at 12.5 µM. actives 69% (n = 6,200)
Casp3 select = caspase-3 protease inhibitors, confirmation, selectivity assay for SENP inhibitor project, biochemical, single concentration; shares compounds with SENP7 inh; inhibition, % at 12.5 µM; AID 488918, 2010; actives 60% (n = 6,200); purified caspase-3, Z-DEVD-aminoluciferin luminescence, 60 min;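 active means mean inhibition above about 50%, limit read from the data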
Luc interf = counter-screen for SENP inhibitors: luminescence interference; actives 39% (n = 6,200); inhibition, % at 12.5 µM; shares compounds with SENP7 inh; Pre-incubated SENP8/Z-RLRGG-aminoluciferin, luciferase luminescence interference;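 active means mean inhibition above about 50% when retested at one dose, limit read from the data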
Numbers stand for hits.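 How the source made its calls, unless noted: active means mean inhibition above about 50% in the one-dose retest (limit read from the data); inactive means the rest.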

Results for O=C1N[C@H](C(=O)O)CS1 ?
SENP8 block-1: inactive; SENP6 block: inactive; SENP7 inh: inactive

How did COc1ccc(C(=O)Nc2ccc([N+](=O)[O-])cn2)cc1OC do in these assays?
HSP90 refold inh: inactive; SENP1 inh: inactive; SENP8 block-1: inactive; SENP6 block: inactive; SENP7 inh: inactive; SENP8 block-2: inactive

How did Cc1c(NS(=O)(=O)c2cccs2)cccc1-c1nc2cccnc2s1 do in these assays?
HSP90 refold inh: inactive; SENP1 inh: inactive; SENP8 block-1: inactive; SENP6 block: inactive; SENP7 inh: inactive; SENP8 block-2: inactive

Results for O=C(COC(=O)Cn1cnc2ccccc21)Nc1cc(S(=O)(=O)N2CCOCC2)ccc1Cl ?
HSP90 refold inh: inactive; SENP1 inh: inactive; SENP8 block-1: inactive; SENP6 block: inactive; SENP7 inh: inactive; SENP8 block-2: inactive

Results for Cc1cc(C)c(C)c(S(=O)(=O)N(C)CCc2ccccn2)c1C ?
SENP1 inh: inactive; SENP8 block-1: inactive; SENP6 block: inactive; SENP7 inh: inactive; SENP8 block-2: inactive

What do the screens show for `COc1ccc(-c2csc(NC(=O)c3cccs3)c2C(=O)O)cc1OC`?
HSP90 refold inh: inactive; SENP1 inh: inactive; SENP8 block-1: 60; SENP6 block: inactive; SENP7 inh: inactive; SENP8 block-2: inactive; SENP8 conf: inactive; SENP6 conf: 72; SENP7 confirm: 90; Casp3 select: 75; Luc interf: 76

How did CC(=O)Nc1cc2nn(-c3ccccc3)nc2cc1Cl do in these assays?
HSP90 refold inh: inactive; SENP1 inh: inactive; SENP8 block-1: inactive; SENP6 block: 69; SENP7 inh: 76; SENP8 block-2: inactive; SENP8 conf: inactive; SENP6 conf: inactive; SENP7 confirm: inactive; Casp3 select: inactive; Luc interf: inactive

Results for O=c1c2ccccc2cnn1-c1ccc2ccccc2c1 ?
HSP90 refold inh: inactive; SENP1 inh: inactive; SENP8 block-1: 67; SENP6 block: 88; SENP7 inh: 82; SENP8 block-2: inactive; SENP8 conf: 53; SENP6 conf: 77; SENP7 confirm: 94; Casp3 select: 80; Luc interf: inactive

Results for Cc1ccc(-c2csc(NC(=O)c3ccccc3F)c2C(=O)O)cc1 ?
HSP90 refold inh: inactive; SENP1 inh: inactive; SENP8 block-1: 80; SENP6 block: 82; SENP7 inh: inactive; SENP8 block-2: inactive; SENP8 conf: inactive; SENP6 conf: 85; SENP7 confirm: 93; Casp3 select: 84; Luc interf: 59

What do the screens show for `Cn1cc(-c2csc(C(O)c3ccc(F)c(F)c3)n2)cn1` (stereo not given)?
SENP1 inh: inactive; SENP8 block-2: inactive

Results for COc1ccc(/C=C/C(=O)Nc2cccnc2Cl)cc1 ?
HSP90 refold inh: inactive; SENP1 inh: inactive; SENP8 block-1: 88.9; SENP6 block: 89.2; SENP7 inh: 91.5; SENP8 block-2: inactive; SENP8 conf: inactive; SENP6 conf: 92.2; SENP7 confirm: 100.7; Casp3 select: 94.6; Luc interf: 61.9

What do the screens show for `COC(=O)C1(C(=O)OC)NOC2C(=O)N(N(C)c3ncc(C(F)(F)F)cc3Cl)C(=O)C21` (stereo not given)?
HSP90 refold inh: inactive; SENP1 inh: inactive; SENP8 block-1: inactive; SENP6 block: inactive; SENP7 inh: inactive; SENP8 block-2: inactive

How did O=c1c(-c2ccc(F)cc2)coc2cc(O)ccc12 do in these assays?
HSP90 refold inh: inactive; SENP1 inh: inactive; SENP8 block-1: 82; SENP6 block: 86; SENP7 inh: inactive; SENP8 block-2: inactive; SENP8 conf: 90; SENP6 conf: 90; SENP7 confirm: 99; Casp3 select: 94; Luc interf: 90

Results for O=C(O)CCC(=O)/C=C/c1ccccc1 ?
HSP90 refold inh: inactive; SENP1 inh: inactive; SENP8 block-1: inactive; SENP6 block: inactive; SENP7 inh: inactive; SENP8 block-2: inactive

Results for CC(C)CCNC(=O)CN(Cc1ccccc1)C(=O)CCC(=O)Nc1ccccn1 ?
HSP90 refold inh: inactive; SENP1 inh: inactive; SENP8 block-1: inactive; SENP6 block: inactive; SENP7 inh: inactive; SENP8 block-2: inactive

What do the screens show for `CC[C@H](C)[C@H]1O[C@]2(CC[C@@H]1C)C[C@@H]1C[C@@H](CC=C(C)[C@@H](O[C@H]3C[C@H](OC)[C@@H](O[C@H]4C[C@H](OC)[C@@H](O)[C@H](C)O4)[C@H](C)O3)[C@@H](C)C=CC=C3CO[C@@H]4[C@H](O)C(C)=C[C@@H](C(=O)O1)[C@]34O)O2`?
SENP1 inh: inactive; SENP8 block-1: inactive; SENP6 block: inactive; SENP7 inh: inactive; SENP8 block-2: inactive

What do the screens show for `CN(C)CCNC(=O)CCn1nc(-c2ccc(Cl)cc2)ccc1=O`?
HSP90 refold inh: inactive; SENP1 inh: inactive; SENP8 block-1: inactive; SENP6 block: inactive; SENP7 inh: inactive; SENP8 block-2: inactive

Results for Cc1ccc(S(=O)(=O)NC(C)C(=O)OCC(=O)N(C)c2ccccc2)cc1 (stereo not given) ?
SENP1 inh: inactive; SENP8 block-1: inactive; SENP6 block: inactive; SENP7 inh: inactive; SENP8 block-2: inactive

What do the screens show for `C=CCn1c(N)c(C(=O)Nc2ccccc2)c2nc3ccccc3nc21`?
HSP90 refold inh: inactive; SENP1 inh: inactive; SENP8 block-1: 52; SENP6 block: 64; SENP7 inh: inactive; SENP8 block-2: inactive; SENP8 conf: inactive; SENP6 conf: inactive; SENP7 confirm: inactive; Casp3 select: inactive; Luc interf: inactive

How did Cc1c(C(=O)NCc2ccccc2C(F)(F)F)sc(=O)n1Cc1ccc(F)cc1 do in these assays?
SENP1 inh: inactive; SENP8 block-2: inactive

What do the screens show for `CCNC(=S)NNC(=O)c1cc(-c2cccc(OC)c2)nc2ccccc12`?
HSP90 refold inh: inactive; SENP1 inh: inactive; SENP8 block-1: inactive; SENP6 block: 57; SENP7 inh: inactive; SENP8 block-2: inactive; SENP8 conf: 64; SENP6 conf: 60; SENP7 confirm: 79; Casp3 select: 85; Luc interf: 71
